Source: PubChem (several laboratories)
Compounds with a hit are over-represented: about 9.4% of the library has one in this group of screens.
L major viab: inhibitors of Leishmania major promastigote growth. 200,000 compounds, 9% hits. Leishmania major promastigotes, resazurin fluorescence viability. inhibition, % at 10 µM; in the data active = inhibition above about 50%;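 also: promastigotes grown with compound for 44 hours at 28 °C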
CSC inhib: blocks cancer stem cells. cancer stem cell-like cells viability, luminescence. inhibition, % at 7.5 µM. 300,000 compounds, 1.1% hits; in the data active = inhibition above about 75%; tested in HMLE shEcad cells
T cruzi repl: T. cruzi replication inhibition. T. cruzi beta-gal in NIH3T3, luminescence, 90 h. inhibition, % (no concentration beside the values). 300,000 compounds, 1.4% hits. AID 1885;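 active = mean inhibition across valid replicates above about 55%, limit read from the data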;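 also: signal also drops with host cell toxicity which is not excluded here; higher percent means less beta-gal luminescence so fewer parasites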
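System: NIH/3T3 fibroblasts plus reporter T. cruzi. Medium: DMEM plus 2% FBS. Probe or stimulus: 5000 reporter trypomastigotes per well. Compound: single 50 nL compound addition per well in DMSO. Incubation: co-culture of at least 90 h after 3 h attachment. Detection: GalScreen β-gal luminescence, detergent lysis, 60 min. Evaluation: parasite load inhibition, %.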
SKKanGAS inh: inhibitors of SKKanGAS S. pyogenes growth in kanamycin (SK-promoter or general growth effect); BacTiter-Glo, 6 h; inhibition, % at 7.5 µM; 300,000 compounds, 1.3% hits; AID 1662;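 active = mean replicate score, as percent of positive control median, at least 50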;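 also: strain carries kanamycin resistance gene driven by streptokinase promoter and grows in 40 µg/ml kanamycin; loss of luminescence reflects streptokinase promoter inhibition or plain growth inhibition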
Mdm2-MdmX inh: disrupts the human Mdm2-MdmX interaction. AID 485346. inhibition, % at 8 µM. 330,000 compounds, 3% hits. SaOS-2 split-luciferase Mdm2/MdmX complementation, luminescence;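 active = inhibition of at least 50% at 8 µM in the primary screen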
Target sequence (O15151 whole entry, looked up): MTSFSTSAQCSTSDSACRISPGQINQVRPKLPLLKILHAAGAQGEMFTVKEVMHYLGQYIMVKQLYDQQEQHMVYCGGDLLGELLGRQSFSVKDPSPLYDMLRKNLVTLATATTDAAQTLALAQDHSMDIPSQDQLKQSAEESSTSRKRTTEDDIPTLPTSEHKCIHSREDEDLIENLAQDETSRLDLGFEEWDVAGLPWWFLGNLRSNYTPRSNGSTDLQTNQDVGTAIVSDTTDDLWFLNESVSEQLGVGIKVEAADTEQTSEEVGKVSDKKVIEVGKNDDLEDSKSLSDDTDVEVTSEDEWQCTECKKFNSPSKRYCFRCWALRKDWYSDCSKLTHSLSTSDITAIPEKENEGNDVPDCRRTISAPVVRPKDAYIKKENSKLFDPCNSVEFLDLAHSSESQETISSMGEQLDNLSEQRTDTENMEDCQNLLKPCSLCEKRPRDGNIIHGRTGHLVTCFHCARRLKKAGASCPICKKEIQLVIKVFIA
Target sequence (Q00987 whole entry, looked up): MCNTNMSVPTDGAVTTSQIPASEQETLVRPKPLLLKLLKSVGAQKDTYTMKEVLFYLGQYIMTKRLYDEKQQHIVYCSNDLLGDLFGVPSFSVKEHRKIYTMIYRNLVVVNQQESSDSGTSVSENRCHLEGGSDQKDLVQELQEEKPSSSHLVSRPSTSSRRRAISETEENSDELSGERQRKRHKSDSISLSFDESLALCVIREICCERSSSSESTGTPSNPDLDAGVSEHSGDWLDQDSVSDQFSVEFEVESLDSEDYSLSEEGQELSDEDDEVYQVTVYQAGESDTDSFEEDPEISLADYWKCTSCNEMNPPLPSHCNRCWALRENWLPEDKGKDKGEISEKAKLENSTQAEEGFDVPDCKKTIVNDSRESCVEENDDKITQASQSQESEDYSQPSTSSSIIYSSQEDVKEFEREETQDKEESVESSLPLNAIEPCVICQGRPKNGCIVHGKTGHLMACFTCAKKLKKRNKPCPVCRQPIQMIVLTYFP
Beta cell apopt: beta cell apoptosis inhibition | AID 435005 | 300,000 compounds, 0.8% hits | INS-1E cytokine-induced death, ATP luminescence, 48 h; percent of positive-control rescue, neutral wells zero | protection from apoptosis, % (concentration not given with the values);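 active = Every replicate reaches about 75%, or at least half do and their mean reaches it too, limit read from the data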;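 also: higher means more ATP so stronger rescue from cytokine killing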
Mdm2 MdmX conf: human Mdm2/MdmX binding inhibition, confirmed; inhibition, % at 8 µM; 10,000 compounds, 55% hits; shares compounds with Mdm2-MdmX inh; luminescent assay; in the data active = inhibition above about 40%
Full FLuc ctr: inhibits full-length luciferase, flagging false Mdm2/MdmX hits; shares compounds with Mdm2-MdmX inh; SaOS-2 full-length luciferase counterscreen, luminescence; inhibition, % at 8 µM; 6,200 compounds, 77% hits; AID 504607;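 active = mean inhibition at 8 µM reaching about 37%, which flags the compound as non-specific, limit read from the data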;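 also: p53-null SaOS-2 cells with luciferase driven by a doxycycline-inducible promoter; compound on cells about two nights before reading with doxycycline added after day one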
Numbers stand for hits.

How did O=C(Nc1ccccc1[N+](=O)[O-])c1cc2ccccc2nc1Cl do in these assays?
T cruzi repl: inactive; SKKanGAS inh: inactive; Mdm2-MdmX inh: 64; Beta cell apopt: inactive; Mdm2 MdmX conf: inactive

How did C=CCn1cnc2c(c1=O)c1nc3ccccc3nc1n2/N=C/c1cccc(OC)c1OC do in these assays?
CSC inhib: inactive; Mdm2-MdmX inh: 59; Beta cell apopt: inactive; Mdm2 MdmX conf: inactive

How did O=C(CN1C(=O)c2ccccc2S1(=O)=O)c1ccc2c(c1)OCCO2 do in these assays?
CSC inhib: inactive; T cruzi repl: inactive; SKKanGAS inh: inactive; Mdm2-MdmX inh: 98.4; Beta cell apopt: inactive; Mdm2 MdmX conf: 99.2; Full FLuc ctr: 56.2

How did CC(=O)c1ccccc1NC(=O)COC(=O)Cc1cccc(C(F)(F)F)c1 do in these assays?
Mdm2-MdmX inh: inactive; Beta cell apopt: inactive

What do the screens show for `COc1cc(-c2nc3ccc4ccccc4c3c3c2CCC3)cc(OC)c1OC`?
L major viab: inactive; CSC inhib: inactive; T cruzi repl: inactive; SKKanGAS inh: inactive; Mdm2-MdmX inh: 62; Beta cell apopt: inactive; Mdm2 MdmX conf: 57; Full FLuc ctr: 57

Results for COc1cccc(NC(=O)CSc2nc3c(sc4ccccc43)c(=O)n2CCCN2CCCC2)c1 ?
CSC inhib: inactive; T cruzi repl: inactive; SKKanGAS inh: inactive; Mdm2-MdmX inh: 89; Beta cell apopt: inactive; Mdm2 MdmX conf: inactive

How did O=C(Nc1cccc(C(=O)O)c1)/C(=C\c1ccccc1)NC(=O)c1cccc2ccccc12 do in these assays?
L major viab: inactive; CSC inhib: inactive; T cruzi repl: inactive; SKKanGAS inh: inactive; Mdm2-MdmX inh: inactive; Beta cell apopt: inactive

How did O=C(Nc1cccc(NC(=O)c2cc([N+](=O)[O-])ccc2Cl)n1)c1cc([N+](=O)[O-])ccc1Cl do in these assays?
CSC inhib: inactive; T cruzi repl: inactive; SKKanGAS inh: inactive; Mdm2-MdmX inh: 96; Beta cell apopt: 104; Mdm2 MdmX conf: 96; Full FLuc ctr: 50

What do the screens show for `CCCCCCc1cc2cc(S(=O)(=O)c3ccc(F)c(Cl)c3)c(=O)oc2cc1O`?
L major viab: inactive; CSC inhib: inactive; T cruzi repl: inactive; SKKanGAS inh: inactive; Mdm2-MdmX inh: 98; Beta cell apopt: inactive; Mdm2 MdmX conf: 92; Full FLuc ctr: inactive

What do the screens show for `Cc1ccc(C(=O)OCC(=O)N(CCc2ccccc2)Cc2ccccc2)cc1S(=O)(=O)N1CCOCC1`?
CSC inhib: inactive; T cruzi repl: inactive; SKKanGAS inh: inactive; Mdm2-MdmX inh: inactive; Beta cell apopt: inactive

How did C/C=C/C1=CC(=O)C[C@H](c2ccc(OC)c(OC)c2)C1 do in these assays?
CSC inhib: inactive; Mdm2-MdmX inh: inactive; Beta cell apopt: inactive

What do the screens show for `COc1ccc(C2=NS(=O)(=O)N(C)C(C(=O)Nc3ccc(C)cc3)=C2)cc1`?
CSC inhib: inactive; T cruzi repl: inactive; SKKanGAS inh: inactive; Mdm2-MdmX inh: inactive; Beta cell apopt: inactive

What do the screens show for `COc1ccc(/C=C2\SC(=S)N(CCCC(=O)NNC(=O)c3ccccc3O)C2=O)cc1`?
L major viab: inactive; CSC inhib: inactive; T cruzi repl: inactive; SKKanGAS inh: inactive; Mdm2-MdmX inh: 57; Beta cell apopt: inactive; Mdm2 MdmX conf: 58; Full FLuc ctr: 46

Results for CCN(CC)S(=O)(=O)c1cccc(C(=O)NCC2(N3CCOCC3)CCCCC2)c1 ?
Mdm2-MdmX inh: inactive

Results for O=c1[nH]cnc2c1sc1nc(C(F)F)cc(-c3ccccc3)c12 ?
CSC inhib: inactive; Mdm2-MdmX inh: 53; Beta cell apopt: inactive; Mdm2 MdmX conf: inactive

How did CN(CCCN1CCOCC1)Cc1cn(C)nc1-c1ccccc1F do in these assays?
L major viab: inactive; CSC inhib: inactive; T cruzi repl: inactive; SKKanGAS inh: inactive; Mdm2-MdmX inh: inactive; Beta cell apopt: inactive

How did CCOC(=O)N1CCN(C(=O)c2cn(C)c3ccc(S(=O)(=O)N4CCC(C)CC4)cc3c2=O)CC1 do in these assays?
L major viab: inactive; CSC inhib: inactive; T cruzi repl: inactive; SKKanGAS inh: inactive; Mdm2-MdmX inh: inactive; Beta cell apopt: inactive

What do the screens show for `O=C(Nc1ccccc1[N+](=O)[O-])C1=C(O)CCn2c1nc1ccccc12`?
L major viab: inactive; CSC inhib: inactive; T cruzi repl: inactive; SKKanGAS inh: inactive; Mdm2-MdmX inh: 71; Beta cell apopt: inactive; Mdm2 MdmX conf: inactive

Results for CC1(NC(=O)CC(c2ccccc2)(c2ccccc2)c2ccccc2)CCN(CCCc2ccccc2)C1=O (stereo not given) ?
CSC inhib: 100; Mdm2-MdmX inh: 76; Beta cell apopt: inactive; Mdm2 MdmX conf: inactive

What do the screens show for `COc1ccc(Oc2ccccc2/C=N/O)cc1`?
L major viab: inactive; CSC inhib: inactive; T cruzi repl: inactive; SKKanGAS inh: inactive; Mdm2-MdmX inh: inactive; Beta cell apopt: inactive

Results for CCCC(CCC)=NNC(=O)c1ccccc1F ?
L major viab: inactive; CSC inhib: inactive; T cruzi repl: inactive; SKKanGAS inh: inactive; Mdm2-MdmX inh: inactive; Beta cell apopt: inactive

How did COc1ccccc1N1CCN(C(=O)CCc2nnc3ccc(N4CCC(C)CC4)nn23)CC1 do in these assays?
CSC inhib: inactive; T cruzi repl: inactive; SKKanGAS inh: inactive; Mdm2-MdmX inh: inactive; Beta cell apopt: inactive

What do the screens show for `O=C(c1ccccc1Br)N1CCC(c2nc3ccccc3s2)CC1`?
L major viab: inactive; CSC inhib: inactive; T cruzi repl: inactive; Mdm2-MdmX inh: inactive; Beta cell apopt: inactive

What do the screens show for `CC(C)C[C@H](NC(=O)c1[nH]cnc1C(=O)N[C@@H](Cc1ccccc1)C(=O)OC(C)(C)C)C(=O)OCc1ccccc1`?
CSC inhib: inactive; T cruzi repl: inactive; SKKanGAS inh: inactive; Mdm2-MdmX inh: inactive; Beta cell apopt: inactive

What do the screens show for `CCOC(=O)C1CCCN(C(c2ccccn2)c2c(C)[nH]c3ccccc23)C1` (stereo not given)?
L major viab: inactive; CSC inhib: inactive; T cruzi repl: inactive; SKKanGAS inh: inactive; Mdm2-MdmX inh: 53; Beta cell apopt: inactive; Mdm2 MdmX conf: inactive

What do the screens show for `Cc1ccc(C(=O)O/N=C(\N)Cc2cccs2)c(Cl)c1`?
T cruzi repl: inactive; SKKanGAS inh: inactive; Mdm2-MdmX inh: 100; Mdm2 MdmX conf: inactive

What do the screens show for `CCCN1C2CCCC1CC(NC(=S)Nc1cccc(C)c1C)C2` (stereo not given)?
CSC inhib: inactive; T cruzi repl: inactive; SKKanGAS inh: inactive; Mdm2-MdmX inh: inactive; Beta cell apopt: inactive

What do the screens show for `CC(=O)c1cccc(NC(=O)Nc2cccnc2)c1`?
L major viab: inactive; CSC inhib: inactive; T cruzi repl: inactive; SKKanGAS inh: inactive; Mdm2-MdmX inh: 54; Beta cell apopt: inactive; Mdm2 MdmX conf: 50; Full FLuc ctr: inactive

Results for O=C(Nc1nnc(-c2ccccc2SCc2ccccc2F)s1)Nc1ccccc1F ?
L major viab: inactive; CSC inhib: inactive; T cruzi repl: inactive; SKKanGAS inh: inactive; Mdm2-MdmX inh: 79; Beta cell apopt: inactive; Mdm2 MdmX conf: 66; Full FLuc ctr: 101
